Assay results as given in ChEMBL document CHEMBL4390681, “Novel allosteric covalent inhibitors of bifunctional Cryptosporidium hominis TS-DHFR from parasitic protozoa identified by virtual screening” (Bioorg Med Chem Lett, 2019).
The source made the active and inactive calls. The calls are words filed in the database; no cut-off is given here.

Legend:
[1] = target: T1, Bifunctional dihydrofolate reductase-thymidylate synthase (Cryptosporidium hominis) (UniProt A0A0S4TER9); assay: (§1) Inhibition of recombinant Cryptosporidium hominis TS-DHFR expressed in Escherichia coli PA414 assessed as reduction in DHFR steady state activity at 500 uM using [3',5',7,9-3H]-H2folate as substrate preincubated for 10 mins before NADPH addition for 5 mins followed by substrate addition and measured after 5 mins by NADPH based radiometric chemical quench assay relative to control
T1 sequence (whole entry): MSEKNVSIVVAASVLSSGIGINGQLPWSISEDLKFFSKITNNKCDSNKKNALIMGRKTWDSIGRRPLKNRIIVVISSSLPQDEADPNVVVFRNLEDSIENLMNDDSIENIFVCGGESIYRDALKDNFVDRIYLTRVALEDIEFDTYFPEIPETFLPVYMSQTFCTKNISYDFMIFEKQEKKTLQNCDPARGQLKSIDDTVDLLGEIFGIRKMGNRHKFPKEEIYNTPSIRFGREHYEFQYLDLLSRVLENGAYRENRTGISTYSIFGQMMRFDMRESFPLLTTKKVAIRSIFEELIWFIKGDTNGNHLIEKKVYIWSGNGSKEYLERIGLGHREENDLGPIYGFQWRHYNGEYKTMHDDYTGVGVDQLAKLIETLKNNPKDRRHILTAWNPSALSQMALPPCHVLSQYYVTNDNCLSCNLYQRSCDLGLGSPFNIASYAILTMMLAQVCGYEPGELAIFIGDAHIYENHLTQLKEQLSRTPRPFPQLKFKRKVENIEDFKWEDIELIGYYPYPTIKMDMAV
Outline: (§2)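 Radiometric DHFR steady-state activity assay on recombinant ChTS-DHFR. Compound was incubated with the enzyme for 10 min before the reaction was started. Single-point screen was at 500 µM, and dose-dependence was also assessed. Activity is expressed as percent of control.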

[2] = Solubility of the compound at >500 uM; assay type: physicochemical
[3] = target: T1, Bifunctional dihydrofolate reductase-thymidylate synthase (Cryptosporidium hominis); assay: as §1, with “activity” for “activity at 500 uM”; outline: as §2
[4] = test system: T2, Bifunctional dihydrofolate reductase-thymidylate synthase (Cryptosporidium hominis), A0A0S4TER9 [C44S]; assay: as §1, with “TS-DHFR Cys44Ser mutant” for “TS-DHFR”, “16 hrs” for “10 mins”
T2 sequence (whole entry): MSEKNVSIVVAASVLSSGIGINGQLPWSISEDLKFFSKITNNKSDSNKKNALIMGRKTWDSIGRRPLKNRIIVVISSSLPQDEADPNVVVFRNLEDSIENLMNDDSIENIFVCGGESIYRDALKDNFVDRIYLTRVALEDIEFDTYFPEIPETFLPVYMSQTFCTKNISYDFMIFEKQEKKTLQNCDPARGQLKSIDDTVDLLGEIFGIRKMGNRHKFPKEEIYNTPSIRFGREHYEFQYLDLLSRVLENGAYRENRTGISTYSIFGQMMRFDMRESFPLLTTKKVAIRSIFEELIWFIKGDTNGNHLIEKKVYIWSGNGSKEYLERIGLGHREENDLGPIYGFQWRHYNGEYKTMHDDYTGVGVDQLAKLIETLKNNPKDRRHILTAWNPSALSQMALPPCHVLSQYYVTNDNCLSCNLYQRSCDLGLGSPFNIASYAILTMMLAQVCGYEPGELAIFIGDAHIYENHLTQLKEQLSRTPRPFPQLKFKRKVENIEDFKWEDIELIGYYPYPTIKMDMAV
Outline: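 Wild-type and Cys44Ser mutant ChTS-DHFR, each incubated 16 h with compound before the radiometric DHFR reaction was started. Read-out was percent DHFR activity.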

[5] = target: T1, Bifunctional dihydrofolate reductase-thymidylate synthase (Cryptosporidium hominis); assay: Inhibition of recombinant Cryptosporidium hominis TS-DHFR expressed in Escherichia coli PA414 assessed as decrease in TS activity
[6] = target: T1, Bifunctional dihydrofolate reductase-thymidylate synthase (Cryptosporidium hominis); assay: (§3) Mixed noncompetitive inhibition of recombinant Cryptosporidium hominis TS-DHFR expressed in Escherichia coli PA414 assessed as Kobs at 100 uM […] preincubated for 10 mins before NADPH addition for 5 mins followed by substrate addition and measured after 5 mins by Lineweaver-Burk plot analysis (reference value: 1.98 +/- 0.09 /s)
[7] = target: T1, Bifunctional dihydrofolate reductase-thymidylate synthase (Cryptosporidium hominis); assay: as §3, with “250” for “100”
[8] = target: T1, Bifunctional dihydrofolate reductase-thymidylate synthase (Cryptosporidium hominis); assay: as §1, with “1 hr to 72 hrs” for “10 mins”; details: TDE = time-dependent effect
Outline: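 Compound at 500 µM was incubated with ChTS-DHFR for 1 h, 16 h, 48 h or 72 h before the radiometric DHFR reaction was initiated, to follow time-dependent inhibition. The standard assay uses a 10 min incubation.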

Cryptosporidium hominis = assay: Ratio of inhibition of recombinant Cryptosporidium hominis TS-DHFR Cys44Ser mutant expressed in Escherichia coli PA414 to inhibition of recombinant Cryptosporidium hominis TS-DHFR expressed in Escherichia coli PA414
[9] = target: T3, Dihydrofolate reductase (Homo sapiens) (UniProt P00374); assay: Inhibition of human DHFR assessed as decrease in DHFR steady state activity at 500 uM using [3',5',7,9-3H]-H2folate as substrate preincubated for 16 hrs before NADPH addition incubated for 5 mins followed by substrate addition and measured after 5 mins by NADPH based radiometric chemical quench assay relative to control
T3 sequence (whole entry): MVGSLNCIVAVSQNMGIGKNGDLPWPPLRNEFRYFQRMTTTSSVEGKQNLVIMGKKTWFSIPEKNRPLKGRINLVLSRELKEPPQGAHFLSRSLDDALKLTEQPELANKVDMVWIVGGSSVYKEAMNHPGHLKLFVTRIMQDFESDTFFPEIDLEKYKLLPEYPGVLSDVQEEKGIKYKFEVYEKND
Outline: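 Radiometric DHFR steady-state assay with human DHFR. Compound and enzyme were incubated for 16 h before the reaction was started. Percent inhibition was read relative to control.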

[10] = compound: Cc1cc(Br)ccc1NC(=S)Nc1cccc(NC(=O)c2ccccc2O)c1; assay: (§4) Mixed noncompetitive inhibition of recombinant Cryptosporidium hominis TS-DHFR expressed in Escherichia coli PA414 assessed as substrate Kcat at 100 uM using varying levels of [3',5',7,9-3H]-H2folate as substrate preincubated for 10 mins before NADPH addition for 5 mins followed by substrate addition and measured after 5 mins by Lineweaver-Burk plot analysis (reference value: 2.17 +/- 0.04 /s)
[11] = compound: Cc1cc(Br)ccc1NC(=S)Nc1cccc(NC(=O)c2ccccc2O)c1; assay: as §4, with “250” for “100”
[12] = compound: Cc1cc(Br)ccc1NC(=S)Nc1cccc(NC(=O)c2ccccc2O)c1; assay: as §4, with “Km” for “Kcat”, “1.2” for “2.17”, “0.2 uM)” for “0.04 /s)”
[13] = compound: Cc1cc(Br)ccc1NC(=S)Nc1cccc(NC(=O)c2ccccc2O)c1; assay: as §4, with “Km” for “Kcat”, “250” for “100”, “1.2” for “2.17”, “0.2 uM)” for “0.04 /s)”

With `O=C1NC(=S)NC(=O)C1=Cc1c[nH]c2ccccc12` as the molecule, how does the inhibition [1] read?
Its inhibition is -1.6%.

Which inhibition [1] does the source give for `CC(=O)C[C@@]1(O)C(=O)Nc2ccc(F)cc21` here?
The inhibition was -6%.

For `O=C(Nc1cccc(Cl)c1)c1cc(Cl)ccc1O`, which inhibition [1] is on record?
The inhibition was 54%.

And the solubility [2]?
Its solubility is “Insoluble”.

What about the inhibition [3] of the same molecule?
Its inhibition is “Dose-dependent effect”.

With `NCc1ccc(NC(=O)c2ccccc2O)cc1` as the molecule, how does the inhibition [1] read?
The inhibition was 1.1%.

Which inhibition [1] does the source give for `O=C(O)c1nccnc1-c1nc(=O)c2ccccc2[nH]1` here?
The inhibition was -4.4%.

Which inhibition [1] does the source give for `Cc1ccc(C(=O)Nc2cc(Cl)cc(Cl)c2)c(O)c1` here?
Its inhibition is 61%.

And the solubility [2]?
The solubility was “Insoluble”.

And the inhibition [3]?
Its inhibition is “Dose-dependent effect”.

What about the inhibition [4] of the same molecule?
Its inhibition is “inactive”.

Which inhibition [1] does the source give for `O=C(NNC(=O)c1ccccc1CO)c1ccc(Cl)c(Cl)c1` here?
Its inhibition is 21.2%.

With `O=c1ccn([C@H]2C[C@H](O)[C@@H](CO)O2)c(=O)[nH]1` as the molecule, how does the inhibition [1] read?
Its inhibition is -5.3%.

What does the source list for `Cc1cc(Br)ccc1NC(=S)Nc1cccc(NC(=O)c2ccccc2O)c1`?
inhibition [1]: 52.2%; inhibition [5]: inactive; solubility [2]: Insoluble; K [6]: 1.6 s⁻¹; K [7]: 1.33 s⁻¹; inhibition [3]: Dose-dependent effect

Which inhibition [1] does the source give for `O=C(Nc1ccc(F)c(Cl)c1)c1cc(Br)ccc1O` here?
The inhibition was 61%.

And the solubility [2]?
The solubility was “Insoluble”.

What about the inhibition [3] of the same molecule?
Its inhibition is “Dose-dependent effect”.

With `O=C(Nc1ccc(Cl)cc1)c1cc(I)ccc1O` as the molecule, how does the inhibition [1] read?
Its inhibition is 47%.

What about the solubility [2] of the same molecule?
Its solubility is “Insoluble”.

And the inhibition [3]?
The inhibition was “Dose-dependent effect”.

What does the source list for `O=C(Nc1cc(Cl)cc(Cl)c1)c1cc(Br)ccc1O`?
inhibition [1]: 49%; solubility [2]: Insoluble; inhibition [3]: Dose-dependent effect

For `CCOC(=O)C1=C(C)NC(C)=C(C(=O)OCC)C1c1ccc2c(c1)OCO2`, which inhibition [1] is on record?
Its inhibition is -7.9%.

Which inhibition [1] does the source give for `O=C(NCc1cccs1)c1ccc2nccnc2c1` here?
The inhibition was 2%.

Which inhibition [1] does the source give for `O=C(Nc1ccc(Cl)cc1)c1cc(Br)ccc1O` here?
The inhibition was 11.1%.

What does the source list for `Cc1ccc(C(=O)Nc2cccc(S)c2)c(O)c1`?
inhibition [8]: Tde; inhibition [4]: 38%; Ratio (Cryptosporidium hominis): 2; inhibition [9]: inactive

For `O=C(O)C[C@@H]1SC(c2ccc3c(c2)OCO3)=NC1=O`, which inhibition [1] is on record?
The inhibition was -0.67%.

With `CNC(=O)c1ccc(NC(=O)c2ccccc2O)cc1` as the molecule, how does the inhibition [1] read?
The inhibition was 14.7%.

With `O=C(Nc1ccc(F)cc1)c1cc(Br)ccc1O` as the molecule, how does the inhibition [1] read?
Its inhibition is 20%.

Which inhibition [1] does the source give for `COc1cc(C(F)(F)F)c(C(N)=O)cn1` here?
The inhibition was 0.29%.

For `O=C(Nc1ccccc1O)c1ccc(Br)cc1O`, which inhibition [1] is on record?
The inhibition was -0.176%.

For `O=C(Nc1ccc(Br)cc1)c1ccccc1O`, which inhibition [1] is on record?
The inhibition was 8.8%.

With `O=C(Nc1cc(Cl)cc(Cl)c1)c1ccccc1O` as the molecule, how does the inhibition [1] read?
The inhibition was 9.8%.

For `Nc1cc(NC(=O)c2ccccc2O)ccc1Cl`, which inhibition [1] is on record?
The inhibition was -1.3%.

For `O=C(Nc1cc(C(F)(F)F)cc(C(F)(F)F)c1)c1cc(Br)ccc1O`, which inhibition [1] is on record?
The inhibition was 24.4%.

Which inhibition [1] does the source give for `COc1ccc(Br)c(OC)c1C(=O)NC(=O)Nc1cc(Cl)cc(Cl)c1` here?
Its inhibition is 7.9%.

For `Cc1cc2c(cc1C)N[C@H](C)CC(=O)N2`, which inhibition [1] is on record?
The inhibition was -3.8%.

For `Oc1nc2ccccc2nc1O`, which inhibition [1] is on record?
The inhibition was -2.6%.

Which inhibition [1] does the source give for `NC(=S)Cc1c(Cl)sc2ccc(Cl)cc12` here?
The inhibition was 32.6%.

With `CCOC(=O)C(=CNNC(=O)[C@@H]1[C@@H](C(=O)O)[C@H]2C=C[C@@H]1C2)C(=O)OCC` as the molecule, how does the inhibition [1] read?
Its inhibition is -4.4%.

What does the source list for `O=C(Nc1cccc(S)c1)c1cc(Br)ccc1O`?
inhibition ([1]; TDE = time-dependent effect): Tde; inhibition [8]: Tde; inhibition [4]: inactive; inhibition [9]: 95%

For `Nc1cccc(NC(=O)c2ccccc2O)c1`, which inhibition [1] is on record?
Its inhibition is -1.3%.

B1: Bifunctional dihydrofolate reductase-thymidylate synthase (Cryptosporidium hominis), A0A0S4TER9 (protein)
chain: MSEKNVSIVVAASVLSSGIGINGQLPWSISEDLKFFSKITNNKCDSNKKNALIMGRKTWDSIGRRPLKNRIIVVISSSLPQDEADPNVVVFRNLEDSIENLMNDDSIENIFVCGGESIYRDALKDNFVDRIYLTRVALEDIEFDTYFPEIPETFLPVYMSQTFCTKNISYDFMIFEKQEKKTLQNCDPARGQLKSIDDTVDLLGEIFGIRKMGNRHKFPKEEIYNTPSIRFGREHYEFQYLDLLSRVLENGAYRENRTGISTYSIFGQMMRFDMRESFPLLTTKKVAIRSIFEELIWFIKGDTNGNHLIEKKVYIWSGNGSKEYLERIGLGHREENDLGPIYGFQWRHYNGEYKTMHDDYTGVGVDQLAKLIETLKNNPKDRRHILTAWNPSALSQMALPPCHVLSQYYVTNDNCLSCNLYQRSCDLGLGSPFNIASYAILTMMLAQVCGYEPGELAIFIGDAHIYENHLTQLKEQLSRTPRPFPQLKFKRKVENIEDFKWEDIELIGYYPYPTIKMDMAV
With B1 as the molecule, how does the kcat [10] read?
Its kcat is 1.9 s⁻¹.

What about the kcat [11] of the same molecule?
Its kcat is 1.2 s⁻¹.

And the Km [12]?
Its Km is 1.3 µM.

What about the Km [13] of the same molecule?
Its Km is 1.4 µM.
